# Rows were chosen to be rich in hits. Some 4.8% of all compounds tested hit in one or more screens of this group.
# ERa SRC1 inh: ERα–SRC-1 coactivator interaction inhibitors, primary screen, biochemical, TR-FRET, ERα LBD, estradiol-bound | TR-FRET ER-alpha LBD / SRC-1 peptide | inhibition, % at 25.6 µM | 1.7% of 86,000 active; in the data active means inhibition above about 50%;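 further: 0% = receptor plus peptide control and 100% = peptide only without receptor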
# PTK2B oligo ant: antagonists of Pyk2 self-association, primary screen, Q293 cells, FERM NanoBiT luminescence, HTS; Protein-tyrosine kinase 2-beta (Homo sapiens), Q14289; stronger effect = lower value; z-score (the deposit names both 25 µM and 10 µM); 0.83% of 99,000 active; AID 1347419, 2020;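 active means Z-score of -3 or lower, scaled per plate to the spread of control and sample wells; inactive means z-score above -3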;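 further: negative z-score means lost luminescence so less FERM oligomerization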
# SF1 activator: activators of human SF-1, primary screen, cell-based, CHO-K1, Gal4-SF-1 LBD, luciferase luminescence. 1.9% of 65,000 active. AID 522, 2006. CHO-K1 Gal4-SF-1 LBD luciferase reporter; % increase over DMSO SF-1-specific signal. activation, % at 10 µM;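 active means activation above the mean activation of all tested compounds plus 3 SD, cut at about 50% in these data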
#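 Assay system – CHO-K1 cells with Gal4–hSF-1 LBD chimera plus Gal4-driven luciferase · Quantity – 4,000 cells per well · Times – compound added 1 h post-seeding, 20 h exposure at 37 °C, 5% CO2 · Measured by – luciferase light emission · Benchmarks – DMSO and mock-transfected background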
# ERa coact pot: enhancers of ERα–SRC-1 coactivator binding, primary screen, biochemical, TR-FRET, ERα LBD, low estradiol; Estrogen receptor (Homo sapiens), P03372; TR-FRET ERalpha-LBD/SRC-Cy5 coactivator binding, 2 h; 100 = basal binding, no effect; coactivator binding (% of control), % at 25.6 µM; 1.3% of 86,000 active; AID 639, 2007; in the data active means activity above about 200%;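 further: binding measured in presence of low estradiol as agonist stimulus; 0% = peptide alone without receptor and 100% = receptor with peptide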
# ERb coact inh: inhibitors of ERβ-SRC1 coactivator interaction, primary screen, biochemical, TR-FRET, ERβ LBD, SRC-1 peptide. Estrogen receptor beta (Homo sapiens), Q92731. TR-FRET ER-beta LBD / SRC1-Cy5 peptide binding; receptor agonist-loaded with 1 µM estradiol. inhibition, % at 25.6 µM. 1.3% of 86,000 active. AID 633, 2007;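 active means compounds whose percent inhibition of the receptor-coactivator binding signal exceeds about 50% in the single-dose screen, limit read from the data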;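 further: 0% = receptor plus peptide wells without compound and 100% = peptide-only wells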
# RORa activator: activators of orphan receptor RORA, primary screen, cell-based, luminescence | Nuclear receptor ROR-alpha (Homo sapiens), P35398 | CHO-K1 Gal4-RORA LBD luciferase reporter; percent increase over mock-subtracted basal signal | activation, % at 10 µM | 1.5% of 65,000 active;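 active means activation above the mean of all tested compounds plus 3 SD, cut at about 49% in these data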;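 further: 0% = DMSO-treated RORA cells and 100% = added signal equal to DMSO minus mock-transfected cells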
# Target sequence (P35398 whole entry, looked up, the tested form may be a part): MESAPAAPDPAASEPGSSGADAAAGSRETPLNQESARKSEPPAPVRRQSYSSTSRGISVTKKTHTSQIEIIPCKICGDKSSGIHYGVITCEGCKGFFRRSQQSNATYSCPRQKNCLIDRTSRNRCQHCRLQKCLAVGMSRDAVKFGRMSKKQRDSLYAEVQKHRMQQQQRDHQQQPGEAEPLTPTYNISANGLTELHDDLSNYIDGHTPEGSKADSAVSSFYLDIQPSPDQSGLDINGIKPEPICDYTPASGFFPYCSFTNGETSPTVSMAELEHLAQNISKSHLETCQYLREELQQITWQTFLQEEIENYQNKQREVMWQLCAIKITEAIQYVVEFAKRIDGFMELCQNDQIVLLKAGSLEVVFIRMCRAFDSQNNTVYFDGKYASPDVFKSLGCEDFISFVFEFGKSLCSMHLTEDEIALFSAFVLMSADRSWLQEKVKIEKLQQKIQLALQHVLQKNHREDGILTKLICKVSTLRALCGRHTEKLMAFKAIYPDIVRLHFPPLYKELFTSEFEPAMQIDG
# The depositor's hits bear a star; / = no result given; [ ] = dose if it differs, or a comment.
SMILES,ERa SRC1 inh,PTK2B oligo ant,SF1 activator,ERa coact pot,ERb coact inh,RORa activator
COc1ccc(NC(=O)c2oc3ccccc3c2C)c(OC)c1,-11,-1.4,58*,113,-15,62*
CCC1(C)Cc2ccccc2C(Nc2c(C)n(C)n(-c3ccccc3)c2=O)=N1 (configuration not stated),4,-0.37,/,102,-3,/
Nc1c(S(=O)(=O)c2cccs2)c2nc3ccccc3nc2n1/N=C/c1cccc(O)c1,36,-3.2*,-5,103,24,-14
COc1ccc(-n2ncc3c(NCc4cccs4)ncnc32)cc1,-4,-1.1,82*,97,-6,36
CC(C)c1ccc2oc(-c3ccc(NC(=O)c4ncn[nH]4)cc3)nc2c1,36,-0.24,66*,67,15,33
Cc1cc(=O)[nH]c(SCC(=O)Nc2nc3c(s2)CCCC3)n1,1,-0.06,-2,107,78*,-16
COc1ccc(Br)cc1C(=O)Nc1cccc(C)c1,-6,-0.41,/,108,-1,/
CC(=O)Nc1ccc(-c2cn3ccsc3n2)cc1,-2,0.07,33,116,-7,40
Cc1[nH]nc(N=CC2=C(O)CC(C)(C)CC2=O)c1-c1ccc(Cl)cc1,-1,-2,31,100,3,83*
CCC(C)C(NC(=O)c1ccccc1NC(=O)c1ccc(OC)cc1)C(=O)NCc1ccco1 (configuration not stated),67*[fluorescence artefact?],-1.6,14,65,40,2
COC(=O)c1sc2ccccc2c1-n1cccc1C(=O)C(=O)Nc1ccc(OC)cc1,/,-0.62,/,/,/,/
Cc1nc(NC(=O)COC(=O)CCS(=O)(=O)c2ccccc2Cl)c(Cl)cc1Cl,-10,0.5,/,102,-6,/
O=C(Nc1cccc(O)c1)c1cnn2cccnc12,7,1.4,/,76,39,/
Cc1ccc(NC(=S)NNC(=O)c2ccco2)cc1,/,0.98,/,/,/,/
Fc1cccc(F)c1CSc1nc2ccccc2[nH]1,4,-0.42,/,90,-6,/
CC(C)C(=O)Nc1ccc(NC(=O)c2ccccc2Cl)nc1,1,0.99,38,129,-7,62*
COCCCN(C(C)=O)c1nc(-c2ccc(OC)cc2)cs1,9,-0.77,98*,106,4,84*
CCC(C)(C)n1nnnc1C(C(C)C)N1CCSCC1 (configuration not stated),5,-0.22,1,85,0,0
CC(=O)Nc1ccc(-c2cc3ccccc3o2)cc1,24,-0.26,61*,79,22,2
Cc1ccc2oc(-c3ccc(NC(=O)CC(C)C)cc3)nc2c1,-1,-0.58,44,225*[fluorescence artefact?],15,55*
Cc1nc(-c2ccccc2)cc(N2CCCC2)n1,/,-0.19,-29,/,/,-4
Cc1ccc(-c2nc3cccnc3o2)cc1NC(=O)COc1ccc(Cl)cc1C,42,0.99,5,210*[fluorescence artefact?],32,-8
C=CCn1c(Cc2ccc(OC)cc2)nnc1SCC(=O)NCCc1ccccc1,-5,-0.43,/,93,-7,/
COc1ccc(-c2nn3c(-c4ccncc4)nnc3s2)cc1OC,-5,/,5,127,4,7
CCSc1nnc(NC(=O)c2cc(C)oc2C)s1,-3,-0.92,76*,114,-6,60*
SMILES,ERa SRC1 inh,PTK2B oligo ant,SF1 activator,ERa coact pot,ERb coact inh,RORa activator
CCc1ccc(Nc2nc(N)nc(CSc3nnnn3-c3ccccc3)n2)cc1,41,-1.3,4,312*,41,-16
Cn1nc(-c2ccc(Cl)cc2)c2cc(C(=O)NCCCN3CCCC3)sc21,23,/,56*,72,39,11
COc1cc(Br)c(C(C)NC(=O)c2cccc(Br)c2)cc1OC (configuration not stated),/,-3.2*,/,/,/,/
c1ccc(-c2cc3ccccc3nc2N2CCCC2)cc1,/,-0.04,/,/,/,/
CCOC(=O)CN(C(=O)CSc1nnc(CNc2ccc(F)cc2)n1CC)c1ccc(F)cc1,-3,0.64,/,223*,-8,/
CC(=O)c1cccc(NC(=O)NCc2ccccn2)c1,-28,1.8,56*,115,-16,22
CCC(=O)Nc1ccc(C(=O)Cn2nc(C(=O)O)c3ccccc3c2=O)cc1,77*[fluorescence artefact?],/,-4,51,61*,7
Cc1ccc(-n2nnnc2SCC(=O)Nc2cccc(NC(=O)c3ccco3)c2)cc1C,79*,-0.27,-1,123,35,-17
CCN1CCN(c2nc3c(c(=O)n(C)c(=O)n3C)n2CCSc2nccc(C)n2)CC1,-9,0.84,-9,119,-9,1
CN(C)CCCOc1nc2c(c(=O)n(C)c(=O)n2C)n1C,-5,1.9,/,113,-9,/
COc1cccc(/C=C/C(=C2\C(=O)N(c3ccccc3)N=C2C)c2ccc(Br)cc2)c1OC,/,-1.2,/,/,/,/
O=C(Cc1ccccc1)Nc1nc(-c2cccs2)cs1,-16,-1.2,44,93,-22,67*
Cc1ccc(-c2nn3c(C)nnc3s2)cc1NC(=O)c1ccc(-c2cccc(Cl)c2)o1,66*,0.1,-36,155,37,-27
O=C(NNC(=O)C1CCCO1)c1ccc(Cl)cc1 (configuration not stated),/,0.96,/,/,/,/
CC(=O)Nc1sc(NC(=O)c2ccccc2)nc1-c1cccs1,-12,0.21,10,136,4,-8
O=C(OC1CCCCC1)c1ccc(NC(=O)c2ccco2)cc1,-4,-0.97,60*,113,-14,49*
Brc1ccc(/C=N/Nc2ccc3ccccc3n2)cc1,/,0.49,/,/,/,/
CCOc1ccc2nc(NC(=O)CSc3nc(SC)ns3)sc2c1,/,-0.94,/,/,/,/
COc1ccc(CC(=O)N2CC(C)CC(C)C2)cc1OC (configuration not stated),-3,0.39,/,93,84*[fluorescence artefact?],/
c1ccc(-c2noc(-c3ccccc3-c3ccccc3)n2)cc1,-8,-0.53,/,107,-5,/
Cc1ccc(NC(=O)Cn2c(=O)oc3cc(S(=O)(=O)N4CCC(C)CC4)ccc32)cc1C,43,/,/,52,62*[fluorescence artefact?],/
COc1ccc(N(C(=O)COc2ccccc2)C2C=CS(=O)(=O)C2)cc1 (configuration not stated),/,-0.17,-8,/,/,-10
Nn1c(SCC(=O)Nc2cccc(F)c2)nnc1C1CCCCC1,17,0.81,-1,71,1,-8

# Screening results: PubChem, several laboratories
